Measured values pooled from the literature.
Protocols differ between the studies behind these lines. pEC50: −log10 of the molar value.
Observed: cell growth or viability

With CC(=O)c1nn(-c2ccccc2Cl)/c(=N/N=C(\C)c2ccc(NC(=O)c3ccccc3)cc2)s1 the viability was 9.62% (MCF7; MTT; 0.156 µM).
The viability of O=C(Nc1ccc(Oc2nnc(-c3ccc(Cl)cc3)c3ccccc23)cc1)c1ccccc1 is reported as 3.76% (MCF7; MTT; 0.625 µM, 24 h).
CC(=O)Nc1ccc(/C(C)=N/N=c2\sc(C(C)=O)nn2-c2ccc(C)cc2)cc1 has a viability of 99.7% (MCF7; MTT; 0.312 µM).
The cell death of CC(=NNC(=O)c1ccc(N)cc1)c1ccc(Nc2nnc(-c3ccc(Cl)cc3)c3ccccc23)cc1 is reported as 94.6% (MCF7; MTT; 2.5 µM).
With Cc1c(C(=O)O)ccc2c3n(nc12)[C@@H]1[C@H](C3)N(CC2CC2)[C@@]2(C(=O)Nc3cc(Cl)ccc32)[C@H]1c1cccc(Cl)c1F the GI50 was 0.31 nM (SJSA-1).
CCOC(=O)c1nn(-c2cccc(Cl)c2)/c(=N/N=C(\C)c2ccc(NC(=O)c3ccc(Cl)cc3)cc2)s1 gave a viability of 3.36% (MCF7; MTT; 1.25 µM).
For C[C@@H]1CC[C@@H]([C@@](O)(CNCc2ccccc2)COCc2ccccc2)[C@H](OCc2ccccc2)C1, the inhibition was 96.4% (MCF7; MTT; 30 µM, 72 h).
The cell death of CC(=NNC(=S)Nc1ccccc1)c1ccc(Nc2nnc(-c3ccc(Cl)cc3)c3ccccc23)cc1 is reported as 43% (MCF7; MTT; 0.625 µM).
For C=C(COCc1ccc(OC)cc1)[C@@H]1CC[C@@H](C)C[C@H]1OCc1ccc(OC)cc1, the inhibition was 24% (MCF7; MTT; 30 µM, 72 h).
For CC(=NNC(=O)c1ccccc1Cl)c1ccc(Nc2nnc(-c3ccc(Cl)cc3)c3ccccc23)cc1, the cell death was 0.177% (MCF7; MTT; 0.625 µM).
The inhibition of COc1ccc(CNC[C@@](C)(O)[C@@H]2CC[C@@H](C)C[C@H]2OCc2ccccc2)cc1 is reported as 97% (MCF7; MTT; 30 µM, 72 h).
The viability of CCOC(=O)c1nn(-c2cccc(Cl)c2)/c(=N/N=C(\C)c2ccc(NC(=O)c3ccccc3)cc2)s1 is reported as 6.34% (MCF7; MTT; 0.312 µM).
C=CC(=O)NC1CCN(c2ncc3ncnc(Nc4ccc(Oc5ccc6c(c5)ncn6C)c(C)c4)c3n2)CC1 has a pEC50 of 6.94 (C-33-A).
With C[C@@H]1CC[C@@H]([C@](C)(O)CNCc2ccccc2F)[C@H](OCc2ccccc2)C1 the inhibition was 39% (MCF7; MTT; 10 µM, 72 h).
The cell death of O=C(Nc1ccccc1)Nc1ccc(Oc2nnc(-c3ccc(Cl)cc3)c3ccccc23)cc1 is reported as 96.7% (MCF7; MTT; 2.5 µM).
C[C@@H]1CC[C@@H]([C@](O)(CNCc2cccc3ccccc23)COCc2ccccc2)[C@H](OCc2ccccc2)C1 has an inhibition of 81.1% (MCF7; MTT; 10 µM, 72 h).
The cell death of CC(=NNC(=O)c1ccccc1)c1ccc(Nc2nnc(-c3ccc(Cl)cc3)c3ccccc23)cc1 is reported as 1.42% (MCF7; MTT; 0.625 µM).
CC(=O)c1nn(-c2ccc(C)cc2)/c(=N/N=C(\C)c2ccc(NC(=O)c3ccccc3)cc2)s1 gave a viability of 4.79% (MCF7; MTT; 0.625 µM).
For C[C@@H]1CC[C@@H]([C@@](C)(O)Cn2cnc3ccccc32)[C@H](OCc2ccccc2)C1, the inhibition was 55.2% (MCF7; MTT; 10 µM, 72 h).
